According to ChEMBL document CHEMBL3596120, “Discovery of natural alkaloid bouchardatine as a novel inhibitor of adipogenesis/lipogenesis in 3T3-L1 adipocytes” (Bioorg Med Chem, 2015):
The source made the active and inactive calls. The rule behind the calls is not given here.

What was measured:
[1] = system: 3T3-L1; assay: Inhibition of adipogenesis in mouse 3T3L1 cells assessed as reduction in triglyceride content at 25 uM treated on day 3 to 6 by oil Red-O staining based microscopy; type: functional, cell-based
Method in brief: (§1)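 After 3T3-L1 differentiation (IBMX/dexamethasone/insulin induction, insulin, then basal medium), cells were PBS-washed and fixed in 4% formalin for 60 min. Stained with filtered Oil Red O for 30 min at room temperature and imaged at 40× objective. Dye eluted with isopropanol and read at 510 nm. Three independent experiments.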

[2] = system: 3T3-L1; assay: Increase in AMPKbeta Ser108 phosphorylation in mouse 3T3L1 cells at 1 to 50 uM after 9 days by Western blot method; type: cell-based
Method in brief: (§2)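 Mouse 3T3-L1 cells taken through the differentiation protocol, with compound or DMSO vehicle given from day 0 and renewed at day 3. Cells lysed on ice for 0.5 h in RIPA with PMSF, Na3VO4, NaF and protease inhibitors, then centrifuged at 12,000g. Lysates run on 12% SDS-PAGE and transferred to PVDF. Blots probed overnight at 4 °C and detected with HRP secondary. Bands quantified by optical density against GAPDH. Three independent experiments.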

[3] = system: 3T3-L1; assay: Increase in AMPKalpha Thr172 phosphorylation in mouse 3T3L1 cells at 25 uM after 9 days by Western blot method; type: cell-based; method in brief: as §2
[4] = Reduction in C/EBPbeta mRNA expression in mouse 3T3L1 cells after 72 hrs by RT-PCR method; type: functional, cell-based; settings: 3T3-L1
Method in brief: (§3)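 3T3-L1 preadipocytes grown in DMEM with 10% FBS at 37 °C under 5% CO2. Differentiation starts 2 days post-confluence (day 0) with IBMX, 100 ng/mL dexamethasone and insulin for 3 d, then insulin in 10% FBS/DMEM for 3 d, then basic medium for 3 d. Compound is added on day 0 and renewed at day 3. Vehicle control receives the same volume of DMSO.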

[5] = system: 3T3-L1; assay: Inhibition of adipogenesis in mouse 3T3L1 cells assessed as reduction in lipid droplets at 1 to 50 uM by oil Red-O staining based microscopy; type: functional, cell-based; method in brief: as §1
[6] = Cytotoxicity against mouse 3T3L1 cells assessed effect on cell morphology at 1 to 50 uM incubated for 1 to 9 days by microscopy; type: cell-based; settings: 3t3-l1, 50 µM
[7] = Reduction in SCD1 protein expression in mouse 3T3L1 cells at 1 to 50 uM after 9 days by Western blot method; type: functional, cell-based; settings: 3T3-L1; method in brief: as §3
[8] = system: 3T3-L1; assay: Induction of cell cycle arrest in mouse 3T3L1 cells assessed as accumulation at G2/M phase at 1 to 50 uM by flow cytometry; type: functional, cell-based
[9] = system: 3T3-L1; assay: Inhibition of adipogenesis in mouse 3T3L1 cells assessed as reduction in triglyceride content at 25 uM treated on day 6 to 9 by colorimetric assay; type: functional; settings: 3T3-L1, 144 h
[10] = system: 3T3-L1; assay: Activation of AMPK in mouse 3T3L1 cells assessed as increase in ACC Ser79 phosphorylation at 25 uM after 9 days by Western blot method; type: cell-based; method in brief: as §2
[11] = system: 3T3-L1; assay: Inhibition of adipogenesis in mouse 3T3L1 cells assessed as reduction in triglyceride content at 25 uM treated on day 0 to 3 by colorimetric assay; type: functional; settings: 3T3-L1, 0 h
[12] = system: 3T3-L1; assay: Inhibition of adipogenesis in mouse 3T3L1 cells assessed as reduction in cell finger ring diameter size at 1 to 50 uM by oil Red-O staining based microscopy; type: functional; method in brief: as §1
[13] = system: 3T3-L1; assay: Reduction in AMPKalpha2 mRNA expression in mouse 3T3L1 cells at 25 uM after 24 hrs by RT-PCR method; type: functional, cell-based
[14] = Cytotoxicity against mouse 3T3L1 cells at 1 to 50 uM incubated for 1 to 9 days by LDH assay; type: cell-based; settings: 3t3-l1, 50 µM
Method in brief: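 3T3-L1 adipocytes seeded at 7 × 10^3 cells/well, then treated 24 h later with DMSO vehicle as control. LDH in media and in cell lysates measured with a commercial kit. Cytotoxicity = LDH released into medium / maximal LDH release × 100. Maximum: […]. Blank: medium without cells.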

[15] = Reduction in C/EBPdelta mRNA expression in mouse 3T3L1 cells at 25 uM by RT-PCR method; type: functional, cell-based; settings: 3T3-L1, TDE = time-dependent effect; method in brief: as §3
[16] = system: 3T3-L1; assay: Reduction in AMPKalpha1 mRNA expression in mouse 3T3L1 cells at 25 uM after 24 hrs by RT-PCR method; type: functional, cell-based
[17] = system: 3T3-L1; assay: Induction of cell cycle arrest in mouse 3T3L1 cells assessed as accumulation at S phase at 25 uM after 24 hrs by flow cytometry (reference value: 18%); type: functional
[18] = system: HepG2; assay: Inhibition of oleic acid-induced adipogenesis in human HepG2 cells assessed as reduction in triglyceride content by colorimetric assay; type: functional, cell-based
Method in brief: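 HepG2 cells loaded with 0.5 mM oleic acid sodium, with or without compound. Lysed in 0.2% Triton X-100 in water and sonicated. TG measured colorimetrically and normalised to cellular protein. Blank: no oleate. Three independent experiments.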

[19] = system: 3T3-L1; assay: Inhibition of adipogenesis in mouse 3T3L1 cells assessed as reduction in triglyceride content at 25 uM by colorimetric assay; type: functional, cell-based
[20] = system: 3T3-L1; assay: Induction of cell cycle arrest in mouse 3T3L1 cells assessed as accumulation at G0/G1 phase at 1 to 50 uM after 24 hrs by flow cytometry; type: functional, cell-based
[21] = Reduction in FAS protein expression in mouse 3T3L1 cells at 1 to 50 uM after 9 days by Western blot method; type: functional, cell-based; settings: 3T3-L1; method in brief: as §3
[22] = Reduction in C/EBPbeta mRNA expression in mouse 3T3L1 cells at 25 uM by RT-PCR method; type: functional, cell-based; settings: 3T3-L1, TDE = time-dependent effect; method in brief: as §3
[23] = Reduction in FAS protein expression in mouse 3T3L1 cells at 25 uM after 9 days by Western blot method; settings: 3T3-L1
[24] = system: 3T3-L1; assay: Inhibition of adipogenesis in mouse 3T3L1 cells assessed as reduction in triglyceride content at 1 to 50 uM by colorimetric assay; type: functional, cell-based
[25] = system: 3T3-L1; assay: Inhibition of adipogenesis in mouse 3T3L1 cells assessed as reduction in cell size at 1 to 50 uM by oil Red-O staining based microscopy; type: functional; method in brief: as §1
[26] = Reduction in SREBP-1c protein expression in mouse 3T3L1 cells at 25 uM after 3 days by Western blot method; type: functional, cell-based; settings: 3T3-L1; method in brief: as §3

Compound: O=Cc1c(-c2nc3ccccc3c(=O)[nH]2)[nH]c2ccccc12
- inhibition [1]: Active
- Activity [2]: Dose-dependent effect
- Activity [3]: Active
- Activity [4]: Dose-dependent effect
- inhibition [5]: Active
- Activity [6]: Non-toxic
- Activity [7]: Active
- Activity [8]: Active
- inhibition at 25 µM [9]: < 10%
- Activity [10]: Active
- inhibition at 25 µM [11]: 50%
- inhibition [12]: Active
- Activity [13]: Active
- Activity [14]: Non-toxic
- Activity [15]: tde
- Activity [16]: Active
- Activity [17]: 5%
- inhibition [18]: Dose-dependent effect
- Activity [19]: Active
- Activity [20]: Dose-dependent effect
- Activity [21]: Active
- Activity [22]: tde
- Activity [23]: Active
- inhibition [24]: Dose-dependent effect
- inhibition [25]: Active
- Activity [26]: Active
